Sampled rows, rich in hits. Any-hit rate of the full collection: about 1.8%.
Hep lipid drop: hepatic lipid droplet formation modulation; 240,000 compounds, 0.4% hits; inhibition, % at 6.5 µM; AML12 mouse hepatocytes, oleate lipid droplets, BODIPY imaging; AID 1656;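 active = lipid droplet intensity inhibited by at least 50%, with more than 500 cells counted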
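Material – mouse AML12 hepatocyte cell line, fixed after treatment · Compound dosing – one dose, 6.5 µM compound · Times – compound with oleate, overnight · Measured by – Image-based BODIPY and DAPI two-channel analysis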
hiPSC survival: enhancers of human iPSC single-cell survival; hiPSC single-cell survival, ATPlite luminescence; 100% = ROCK inhibitor wells, 0% = DMSO; survival enhancement, % at 20 µM; 360,000 compounds, 0.044% hits; in the data active = survival enhancement above about 18%;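 also: cells exposed to compounds for 16 hours before the ATP read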
TAG inh: triacylglycerol accumulation inhibition | H9c2 cells, Nile Red lipid (TAG) fluorescence; cells loaded with 200 µM oleic acid | inhibition, % at 12.5 µM | 230,000 compounds, 0.66% hits | AID 651582;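 active = pattern-corrected inhibition of lipid staining of at least 50% with the nuclear-stain viability signal not falling by more than 50%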
Jurkat NFkB inh: inhibitors of the PMA/ionomycin-induced NF-kB reporter in Jurkat cells; PMA/ionomycin-induced NF-kB luciferase reporter, luminescence; inhibition, % at 4 µM; 330,000 compounds, 0.53% hits; AID 435003; in the data active = inhibition above about 50%
Gli-Sufu antag: blocks Gli-Sufu signaling in a luciferase reporter; Sufu-KO-LIGHT fibroblasts, Gli luciferase reporter luminescence; inhibition, % at 5 µM; 340,000 compounds, 0.74% hits; AID 588413;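 active = inhibition above about 55%, limit read from the data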
697 NFkB inh: inhibitors of the PMA/ionomycin-induced NF-kB reporter in 697 B cells; inhibition, % at 4 µM; 330,000 compounds, 0.33% hits; 697 B-cell NF-kB luciferase reporter, 16 h; in the data active = inhibition above about 35%
697 NFkB conf: lowers PMA/ionomycin-induced NF-kB signal in 697 B cells; 2,000 compounds, 35% hits; 697 B-cell NF-kB luciferase, 16 h; inhibition, % at 4 µM; shares compounds with 697 NFkB inh; in the data active = inhibition mostly above about 28%, no sharp cut-off; inactive = mostly below about 22%
A number is an active result; i = inactive; ? = inconclusive; nt = not tested or not shown.

SMILES | Hep lipid drop | hiPSC survival | TAG inh | Jurkat NFkB inh | Gli-Sufu antag | 697 NFkB inh | 697 NFkB conf
CC1CCCC(NC(=O)c2cccc(S(=O)(=O)N3CCOCC3)c2)C1C (stereo not drawn) | nt | i | i | nt | nt | nt | nt
Cc1cccc(N2CCN(C(=O)c3ccc4c(c3)NC(=O)C(CSCc3cccc(F)c3)N4)CC2)c1C (stereo not drawn) | i | nt | nt | i | nt | i | nt
COc1ccc(NC(=S)NNc2ccc([N+](=O)[O-])cc2S(=O)(=O)Nc2ccc(C)cc2C)cc1 | i | i | nt | i | i | i | nt
Cc1ccc(/C=C2\SC(=S)N(CCC(=O)NNC(=O)c3ccncc3)C2=O)cc1 | i | i | i | i | i | 44 | 31
CCN1CCN(C(=O)c2cc(-c3ccco3)nc3ccccc23)CC1 | nt | i | i | i | i | i | nt
O=[N+]([O-])c1ccc(Sc2cc[n+]([O-])c3ccccc23)c([N+](=O)[O-])c1 | i | i | i | i | i | 37 | 50
CCN1C(=C(C#N)C#N)C=Cc2cc(C)ccc21 | i | i | i | i | i | i | nt
Cn1c(C(=O)NCc2ccccc2)cc2oc3ccccc3c21 | i | i | i | i | i | i | i
COc1cccc(-n2cc(CN(C)Cc3nc(Cc4cccc(F)c4)no3)cn2)c1 | i | i | i | i | i | i | nt
COc1c(/C=N/Nc2ccc([N+](=O)[O-])cc2[N+](=O)[O-])c(C)nn1-c1ccccc1 | nt | i | i | i | i | i | nt
O=C(Nc1nc2ccc(Cl)cc2s1)C1CC1 | nt | i | i | i | i | i | nt
COc1cc(OC)c(S(=O)(=O)Nc2ccc(C)cn2)cc1NC(C)=O | i | i | nt | i | i | i | nt
CCOC(=O)N1CCN(C(=O)Nc2ccc3nc(C)c(C)nc3c2)CC1 | nt | i | nt | i | i | 37 | i
COc1ccc(C2CC(C(F)(F)F)n3nc(C(=O)O)c(Cl)c3N2)cc1OC (stereo not drawn) | nt | i | i | i | i | i | nt
COc1ccc(-c2noc(-c3ccc(Cl)cc3[N+](=O)[O-])n2)cc1OC | i | i | nt | i | i | i | nt
CC(C)Cn1c([N+](=O)[O-])nc2c1c(=O)[nH]c(=O)n2C | i | i | i | i | i | 37 | 30
CCOC(=O)C(=CNc1cc(C)ccc1C)C(=O)OCC | nt | i | nt | i | i | 38 | 29
COc1cc(-c2cc(-c3nnco3)c3ccccc3n2)cc(OC)c1OC | i | i | i | i | i | 41 | i
CC(=O)Nc1cccc(Nc2cc(C)nn2C)c1 | nt | i | nt | nt | nt | nt | nt
COC(=O)c1c(NC(=O)c2cccc([N+](=O)[O-])c2)sc(C(N)=O)c1C | i | i | i | i | i | 39 | 50
C=C(C)[C@@H]1CCC2(C(=O)O)CC[C@]3(C)[C@H](CC[C@@H]4[C@@]5(C)CCC(=O)C(C)(C)[C@@H]5CC[C@]43C)[C@@H]12 (stereo partly drawn) | i | i | i | i | i | 80 | 61
COc1ccc(CCNC(=O)CC2SC(=NCCc3ccccc3)NC2=O)cc1 (stereo not drawn) | i | i | i | i | i | i | nt
O=C(N/N=C/C(Br)=C\c1ccccc1)c1n[nH]c2c1CCC2 | ? | i | nt | i | i | i | i
Cc1cc(C)c2c(=O)n3c(nc2c1)C(Cc1ccccc1)NC(=O)c1cc2ccccc2cc1-3 (stereo not drawn) | nt | i | i | nt | nt | nt | nt
COc1ccc(-c2c(C)[nH]n3c(=O)c(Cc4ccccc4)c(C)nc23)cc1 | i | i | nt | i | i | i | nt
SMILES | Hep lipid drop | hiPSC survival | TAG inh | Jurkat NFkB inh | Gli-Sufu antag | 697 NFkB inh | 697 NFkB conf
Cc1ccc(/C=C2\SC(=S)N(CCCC(=O)Nc3cccnc3)C2=O)cc1 | i | i | i | i | nt | 90 | 99
O=C(Nc1ccc2oc(-c3ccccc3Cl)nc2c1)c1ncn[nH]1 | i | i | nt | i | i | i | i
CC1=NN(c2nc3ccccc3[nH]2)C(=O)/C1=C/N(C)C | i | i | i | i | i | i | nt
Cc1ccccc1-c1nnc(SCC(=O)Nc2cccc(C)c2C)o1 | nt | i | nt | i | i | 37 | i
CCOc1ccc(NC(=S)NC(=O)c2cccnc2)c([N+](=O)[O-])c1 | i | i | i | i | i | i | nt
Cc1csc(SCC(=O)Nc2ccccc2)n1 | i | i | nt | i | i | i | nt
CC1CCc2sc3c(c2C1)c(=O)n(CC(=O)O)c(=O)n3Cc1ccc(Cl)cc1 (stereo not drawn) | i | i | nt | i | i | i | nt
